# Assay results from ChEMBL document CHEMBL1140754, “Synthesis and insecticidal evaluation of novel N'-tert-butyl-N'-substitutedbenzoyl-N-5-chloro-6-chromanecarbohydrazide derivatives” (2008).
# Test system: Mythimna separata
# Test: Larvicidal activity against Oriental armyworm
# Type: functional
# How it was run: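 Oriental armyworm (Mythimna separata) larvae dosed by foliar application. Each treatment run in triplicate. LC50 derived by Probit analysis. Reference insecticides were tested under the same conditions.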
row,Structure (SMILES),LC50
1,CC(C)(C)N(NC(=O)c1ccc2c(c1Cl)CCCO2)C(=O)c1ccc(Cl)cc1,4.06 µg/mL
2,CC(C)(C)N(NC(=O)c1ccc2c(c1Cl)CCCO2)C(=O)c1ccc(Cl)cc1Cl,4.11 µg/mL
3,CC(C)(C)N(NC(=O)c1ccc2c(c1Cl)CCCO2)C(=O)c1cc(Cl)cc(Cl)c1,4.11 µg/mL
4,CC(C)(C)N(NC(=O)c1ccc2c(c1Cl)CCCO2)C(=O)c1c(Cl)cc(Cl)cc1Cl,> 500 µg/mL
5,CC(C)(C)N(NC(=O)c1ccc2c(c1Cl)CCCO2)C(=O)c1c(Cl)cc(C(F)(F)F)cc1Cl,> 500 µg/mL
6,CC(C)(C)N(NC(=O)c1ccc2c(c1Cl)CCCO2)C(=O)c1ccccc1F,4.75 µg/mL
7,CC(C)(C)N(NC(=O)c1ccc2c(c1Cl)CCCO2)C(=O)c1ccccc1[N+](=O)[O-],6.54 µg/mL
8,CC(C)(C)N(NC(=O)c1ccc2c(c1Cl)CCCO2)C(=O)c1ccc([N+](=O)[O-])cc1,29.7 µg/mL
9,CC(C)(C)N(NC(=O)c1ccc2c(c1Cl)CCCO2)C(=O)c1ccc(F)cc1F,5.69 µg/mL
10,CC(C)(C)N(NC(=O)c1ccc2c(c1Cl)CCCO2)C(=O)c1cccc(I)c1,30.2 µg/mL
11,COc1ccc(C(=O)N(NC(=O)c2ccc3c(c2Cl)CCCO3)C(C)(C)C)cc1,25.1 µg/mL
12,COc1ccc(C(=O)N(NC(=O)c2ccc3c(c2Cl)CCCO3)C(C)(C)C)cc1OC,19.8 µg/mL
13,COc1cc(C(=O)N(NC(=O)c2ccc3c(c2Cl)CCCO3)C(C)(C)C)cc(OC)c1OC,42.7 µg/mL
14,CCOc1ccc(C(=O)N(NC(=O)c2ccc3c(c2Cl)CCCO3)C(C)(C)C)cc1,215 µg/mL
15,CC(C)(C)N(NC(=O)c1ccc2c(c1Cl)CCCO2)C(=O)c1cccc(Cl)c1,5.98 µg/mL
16,Cc1cc(C)cc(C(=O)N(NC(=O)c2ccc3c(c2C)OCCO3)C(C)(C)C)c1,1.4 µg/mL
17,CC(C)(C)N(NC(=O)c1ccc2c(c1Cl)CCCO2)C(=O)c1ccccc1,5 µg/mL

row,Structure (SMILES),LC50
1,Cc1ccccc1C(=O)N(NC(=O)c1ccc2c(c1Cl)CCCO2)C(C)(C)C,31.3 µg/mL
2,Cc1cccc(C(=O)N(NC(=O)c2ccc3c(c2Cl)CCCO3)C(C)(C)C)c1,2.78 µg/mL
3,Cc1ccc(C(=O)N(NC(=O)c2ccc3c(c2Cl)CCCO3)C(C)(C)C)c(C)c1,6.14 µg/mL
4,COc1cccc(C(=O)N(NC(=O)c2ccc3c(c2Cl)CCCO3)C(C)(C)C)c1,11.4 µg/mL
5,CC(C)(C)N(NC(=O)c1ccc2c(c1Cl)CCCO2)C(=O)c1ccc([N+](=O)[O-])cc1Cl,8.47 µg/mL
6,Cc1cc(C)c(C(=O)N(NC(=O)c2ccc3c(c2Cl)CCCO3)C(C)(C)C)c(C)c1,> 500 µg/mL
7,COc1ccccc1C(=O)N(NC(=O)c1ccc2c(c1Cl)CCCO2)C(C)(C)C,10.1 µg/mL
8,CC(C)(C)N(NC(=O)c1ccc2c(c1Cl)CCCO2)C(=O)c1cccc([N+](=O)[O-])c1,399 µg/mL
9,Cc1cc(C)cc(C(=O)N(NC(=O)c2ccc3c(c2Cl)OCCO3)C(C)(C)C)c1,1.4 µg/mL
10,Cc1ccc(C(=O)N(NC(=O)c2ccc3c(c2Cl)CCCO3)C(C)(C)C)cc1,5.57 µg/mL
11,CC(C)(C)N(NC(=O)c1ccc2c(c1Cl)CCCO2)C(=O)c1ccc(I)cc1,43.5 µg/mL
12,CC(C)(C)N(NC(=O)c1ccc2c(c1Cl)CCCO2)C(=O)c1ccccc1Cl,10.8 µg/mL
13,CC(C)(C)N(NC(=O)c1ccc2c(c1Cl)CCCO2)C(=O)c1ccc(Cl)cc1[N+](=O)[O-],2.73 µg/mL
14,"Cc1cc(C)cc(C(=O)N(NC(=O)c2ccc3c(c2Cl)CCCO3)C(C)(C)C)c1 [N'-TERT-BUTYL-N'-(3,5-DIMETHYLBENZOYL)-N-5-CHLORO-6-CHROMANECARBOHYDRAZIDE]",2.25 µg/mL
15,CC(C)(C)N(NC(=O)c1ccccc1)C(=O)c1ccccc1 [RH-5849],24.4 µg/mL
16,CCc1ccc(C(=O)NN(C(=O)c2cc(C)cc(C)c2)C(C)(C)C)cc1 [TEBUFENOZIDE],1.59 µg/mL
